Experimental data pooled from the literature.
Compare with care: the assays were run in different laboratories.
Target: Casein kinase I isoform gamma-1 (CSNK1G1, Homo sapiens, UniProt Q9HCP0)

Structure (SMILES)	observed	method	concentration	remaining binding [%]
CCN1CCN(Cc2ccc(C(=O)Nc3ccc(C)c(Oc4ccc5c(c4)CC(=O)N5)c3)cc2C(F)(F)F)CC1	binding	competition with immobilised ligand	1 µM	100
O=C(NCCCN1CCOCC1)c1ccc(Nc2nccc(-c3cc4ccccc4s3)n2)cc1	binding	competition with immobilised ligand	1 µM	81
Cn1nc(C(=O)NCc2ccc(C(=O)O)cc2)cc1-c1ccc2[nH]ccc2c1	cell-free assay	competition with immobilised ligand	0.1 µM	91
C[C@@H]1CCN(c2nccc(-c3cnn4ncccc34)n2)C1	binding		1 µM	87
COc1ncc2cc3ccccc3nc2c1C#N	cell-free assay	competition with immobilised ligand	5 µM	100
C[C@@H]1CN(c2cc(-c3nn(C)c4ccc(OC5(C)CC5)cc34)ncn2)C[C@H](C)O1	cell-free assay	competition with immobilised ligand	1 µM	89
COc1cnc(Nc2cccc(S(N)(=O)=O)c2)nc1N1CCN(c2ccccc2)C(=O)C1	binding	competition with immobilised ligand	1 µM	100
N[C@H]1CCN(c2nccc(-c3cnn4ncccc34)n2)C1	binding		1 µM	82
O=C(NCCCN1CCOCC1)c1ccc(Nc2ncc(Cl)c(-c3ccc(Cl)s3)n2)cc1	binding	competition with immobilised ligand	1 µM	88
CC(=O)c1c(NS(C)(=O)=O)c2cc(-c3ccc(Cl)cc3)c(-c3ccc(Cl)cc3Cl)nc2n(C)c1=O	cell-free assay	competition with immobilised ligand	1 µM	92
O=C(c1ccc(Nc2ncc(Cl)c(-c3ccc(Cl)s3)n2)cc1)N1CCC(N2CCCC2)CC1	binding	competition with immobilised ligand	1 µM	80
COc1cccc(CNC(=O)c2nc3scc(COCc4ccc(C(=O)O)cc4)c3c(=O)[nH]2)c1	cell-free assay	competition with immobilised ligand	1 µM	100
COc1cnc(Nc2cccc(S(N)(=O)=O)c2)nc1N1CCN(c2ccccc2)CC1	binding	competition with immobilised ligand	1 µM	100
CN(C)c1ncc(F)c(-c2cnn3ncccc23)n1	binding		1 µM	74
O=C(NCC1CCOCC1)c1n[nH]cc1NC(=O)c1c(F)cccc1F	binding	competition with immobilised ligand	1 µM	78
CN(c1nccc(-c2cnn3ncccc23)n1)C1CC1	binding		1 µM	100
O=C(NS(=O)(=O)c1ccc(NCC2CCOCC2)c([N+](=O)[O-])c1)c1ccc(N2CCN(Cc3ccc(C(F)(F)F)cc3-c3ccc(Cl)cc3)CC2)cc1Oc1cnc2[nH]ccc2c1	cell-free assay	competition with immobilised ligand	1 µM	95
CN(CCCC(F)(F)F)c1nccc(-c2cnn3ncccc23)n1	binding		1 µM	100
CN(C)c1ncnc(-c2ccc3nc(Nc4cc(CN5CCN(C(=O)CC(F)(F)F)CC5)ccn4)[nH]c3c2)c1Cl	cell-free assay	competition with immobilised ligand	1 µM	76
